The test system of the first test is Canis familiaris. In words: Heart rate (HR) in an acutely instrumented anesthetized dog model at 0.01 mg/kg intravenous dose. Format: functional, Canis lupus familiaris.
Details: not given
The gist of the method: (§1)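 Adult mongrel dogs of either sex, anesthetized with pentobarbital 35 mg/kg IV and maintained by infusion at 5 mg/kg per h. Control data collected for 30 min. Drug given IV in saline (or dilute HCl/NaOH diluted with saline), 0.1 mL/kg over 1 min. Ascending doses, usually half-log apart, 10-30 min between doses, one compound per dog. Recorded LV dP/dtmax, heart rate and aortic pressure as % change from control.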
In the case of `Cc1nc(O)c(N)cc1-c1ccc(-n2ccnc2)cc1`, the HR change from control is -1.5%.

As for `Cc1c(-c2ccc(-n3ccnc3)cc2)cnc(O)c1C#N`, the HR change from control was -0.5%.

As to `Cc1c(-c2ccc(-n3ccnc3)cc2)cc(C#N)c(=O)n1C`, the HR change from control was 1%.

For `Cc1nc(O)ccc1-c1ccc(-n2ccnc2)cc1`, the HR change from control was 3%.

The test system of another test is Canis familiaris. In words: Myocardial contractility in an acutely instrumented anesthetized dog model at 0.03 mg/kg intravenous dose. Format: functional, Canis lupus familiaris, Myocardium.
Details: not given
The gist of the method:
as §1
In the case of `Cc1nc(O)c(N)cc1-c1ccc(-n2ccnc2)cc1`, the “Change from Control (LV dp/dt)” value worked out at 80.5%.

As to `Cc1c(-c2ccc(-n3ccnc3)cc2)cnc(O)c1C#N`, the “Change from Control (LV dp/dt)” value is 12%.

Turning to `Cc1c(-c2ccc(-n3ccnc3)cc2)cc(C#N)c(=O)n1C`, the “Change from Control (LV dp/dt)” value is given as 10%.

Consider `Cc1nc(O)ccc1-c1ccc(-n2ccnc2)cc1`, for which the “Change from Control (LV dp/dt)” value was found to be 85%.

The test system of a further test is Canis familiaris. In words: Heart rate (HR) in an acutely instrumented anesthetized dog model at 0.03 mg/kg intravenous dose. Format: functional, Canis lupus familiaris.
Details: not given
A digest of the protocol: as §1
Regarding `Cc1nc(O)c(N)cc1-c1ccc(-n2ccnc2)cc1`, the HR change from control worked out at 12%.

With `Cc1c(-c2ccc(-n3ccnc3)cc2)cnc(O)c1C#N`, the HR change from control stood at 2%.

As for `Cc1c(-c2ccc(-n3ccnc3)cc2)cc(C#N)c(=O)n1C`, the HR change from control worked out at 0%.

Regarding `Cc1nc(O)ccc1-c1ccc(-n2ccnc2)cc1`, the HR change from control was 9%.

The subject of another test is Canis familiaris. In words: Change from control in mean arterial blood pressure (MABP) in an acutely instrumented anesthetized dog model at […] intravenous dose.
Details: not given
For the compound `Cc1nc(O)c(N)cc1-c1ccc(-n2ccnc2)cc1`, the MABP change from control was -17.5%.

Consider `Cc1c(-c2ccc(-n3ccnc3)cc2)cnc(O)c1C#N`, for which the MABP change from control worked out at 9.7%.

Consider `Cc1c(-c2ccc(-n3ccnc3)cc2)cc(C#N)c(=O)n1C`, for which the MABP change from control amounted to 1.5%.

Regarding `Cc1nc(O)ccc1-c1ccc(-n2ccnc2)cc1`, the MABP change from control was -20%.

A further test relates to Canis familiaris. In words: Myocardial contractility in an acutely instrumented anesthetized dog model at 0.01 mg/kg intravenous dose. Type of test: functional, Canis lupus familiaris, Myocardium. The following applies: dose 0.1 mg/kg, in the assay text read “0.1 mg/kg” for “0.01 mg/kg”. The gist of the method:
as §1
For `Cc1nc(O)c(N)cc1-c1ccc(-n2ccnc2)cc1`, the “Change from Control (LV dp/dt)” value was 134.5%.

In the case of `Cc1c(-c2ccc(-n3ccnc3)cc2)cnc(O)c1C#N`, the “Change from Control (LV dp/dt)” value came out at 21%.

Turning to `Cc1c(-c2ccc(-n3ccnc3)cc2)cc(C#N)c(=O)n1C`, the “Change from Control (LV dp/dt)” value was 16%.

Take `Cc1nc(O)ccc1-c1ccc(-n2ccnc2)cc1`: the “Change from Control (LV dp/dt)” value was 109%.

The next test relates to Canis familiaris. In words: Mean arterial blood pressure (MABP) in an acutely instrumented anesthetized dog model at 0.1 mg/kg intravenous dose. Format: functional, Canis lupus familiaris.
Details: not given
The gist of the method: as §1
For `Cc1nc(O)c(N)cc1-c1ccc(-n2ccnc2)cc1`, the MABP change from control is -5%.

For `Cc1c(-c2ccc(-n3ccnc3)cc2)cnc(O)c1C#N`, the MABP change from control worked out at 5.5%.

As for `Cc1c(-c2ccc(-n3ccnc3)cc2)cc(C#N)c(=O)n1C`, the MABP change from control amounted to 2%.

As to `Cc1nc(O)ccc1-c1ccc(-n2ccnc2)cc1`, the MABP change from control was -9.5%.

For another test, the system named is Canis familiaris. In words: Heart rate (HR) in an acutely instrumented anesthetized dog model at […] intravenous dose.
Details: not given
Type of test: functional, Canis lupus familiaris.
As to `Cc1nc(O)c(N)cc1-c1ccc(-n2ccnc2)cc1`, the HR change from control stood at 21.5%.

With `Cc1c(-c2ccc(-n3ccnc3)cc2)cnc(O)c1C#N`, the HR change from control was found to be 7.5%.

`Cc1c(-c2ccc(-n3ccnc3)cc2)cc(C#N)c(=O)n1C`: the HR change from control turned out to be 2%.

Take `Cc1nc(O)ccc1-c1ccc(-n2ccnc2)cc1`: the HR change from control is 26%.

A further test relates to Canis familiaris. In words: Mean arterial blood pressure (MABP) in an acutely instrumented anesthetized dog model at 1 mg/kg intravenous dose.
Details: not given
Type of test: functional, Canis lupus familiaris. A digest of the protocol:
as §1
Take `Cc1nc(O)c(N)cc1-c1ccc(-n2ccnc2)cc1`: the MABP change from control is -27.5%.

Turning to `Cc1c(-c2ccc(-n3ccnc3)cc2)cnc(O)c1C#N`, the MABP change from control was -2.5%.

On to `Cc1c(-c2ccc(-n3ccnc3)cc2)cc(C#N)c(=O)n1C`, for which the MABP change from control was found to be 0.5%.

As for `Cc1nc(O)ccc1-c1ccc(-n2ccnc2)cc1`, the MABP change from control is -19.5%.

Another test has as its system Canis familiaris. In words: Myocardial contractility in an acutely instrumented anesthetized dog model at […] intravenous dose.
Details: not given
Type of test: functional, Canis lupus familiaris, Myocardium.
In the case of `Cc1nc(O)c(N)cc1-c1ccc(-n2ccnc2)cc1`, the “Change from Control (LV dp/dt)” value was found to be 125.5%.

`Cc1c(-c2ccc(-n3ccnc3)cc2)cnc(O)c1C#N`: the “Change from Control (LV dp/dt)” value was found to be 54%.

As for `Cc1c(-c2ccc(-n3ccnc3)cc2)cc(C#N)c(=O)n1C`, the “Change from Control (LV dp/dt)” value amounted to 18%.

On to `Cc1nc(O)ccc1-c1ccc(-n2ccnc2)cc1`, for which the “Change from Control (LV dp/dt)” value amounted to 121%.

The test system of the next test is Canis familiaris. Description: Heart rate (HR) in an acutely instrumented anesthetized dog model at 0.1 mg/kg intravenous dose. Format: functional, Canis lupus familiaris.
Details: not given
A digest of the protocol:
as §1
As for `Cc1nc(O)c(N)cc1-c1ccc(-n2ccnc2)cc1`, the HR change from control worked out at 18%.

On to `Cc1c(-c2ccc(-n3ccnc3)cc2)cnc(O)c1C#N`, for which the HR change from control is 4.5%.

Turning to `Cc1c(-c2ccc(-n3ccnc3)cc2)cc(C#N)c(=O)n1C`, the HR change from control came to 3%.

Consider `Cc1nc(O)ccc1-c1ccc(-n2ccnc2)cc1`, for which the HR change from control turned out to be 17%.

Another test deals with Canis familiaris. In words: Myocardial contractility in an acutely instrumented anesthetized dog model at 1 mg/kg intravenous dose. Type of test: functional, Canis lupus familiaris, Myocardium.
Details: not given
A digest of the protocol:
as §1
As to `Cc1nc(O)c(N)cc1-c1ccc(-n2ccnc2)cc1`, the “Change from Control (LV dp/dt)” value came out at 105.5%.

`Cc1c(-c2ccc(-n3ccnc3)cc2)cnc(O)c1C#N`: the “Change from Control (LV dp/dt)” value was 125.5%.

Take `Cc1c(-c2ccc(-n3ccnc3)cc2)cc(C#N)c(=O)n1C`: the “Change from Control (LV dp/dt)” value is on record as 39%.

As to `Cc1nc(O)ccc1-c1ccc(-n2ccnc2)cc1`, the “Change from Control (LV dp/dt)” value was 122%.

The subject of the next test is Canis familiaris. In words: Mean arterial blood pressure (MABP) in an acutely instrumented anesthetized dog model at 0.03 mg/kg intravenous dose. Format: functional, Canis lupus familiaris.
Details: not given
The gist of the method: as §1
As to `Cc1nc(O)c(N)cc1-c1ccc(-n2ccnc2)cc1`, the “MABP % change from control” value is 1.

Take `Cc1c(-c2ccc(-n3ccnc3)cc2)cnc(O)c1C#N`: the “MABP % change from control” value was determined as 4.7.

As to `Cc1c(-c2ccc(-n3ccnc3)cc2)cc(C#N)c(=O)n1C`, the “MABP % change from control” value is 1.

In the case of `Cc1nc(O)ccc1-c1ccc(-n2ccnc2)cc1`, the “MABP % change from control” value is -2.

The next test relates to Canis familiaris. Description: Mean arterial blood pressure (MABP) in an acutely instrumented anesthetized dog model at 0.01 mg/kg intravenous dose.
Details: not given
Format: functional, Canis lupus familiaris. The gist of the method:
as §1
For `Cc1nc(O)c(N)cc1-c1ccc(-n2ccnc2)cc1`, the MABP change from control was determined as 0.5%.

`Cc1c(-c2ccc(-n3ccnc3)cc2)cnc(O)c1C#N`: the MABP change from control turned out to be 1.5%.

For the compound `Cc1c(-c2ccc(-n3ccnc3)cc2)cc(C#N)c(=O)n1C`, the MABP change from control was found to be 2%.

In the case of `Cc1nc(O)ccc1-c1ccc(-n2ccnc2)cc1`, the MABP change from control was -2.5%.

In a further test the test system is Canis familiaris. Description: Heart rate (HR) in an acutely instrumented anesthetized dog model at 1 mg/kg intravenous dose. Format: functional, Canis lupus familiaris.
Details: not given
A digest of the protocol: as §1
On to `Cc1nc(O)c(N)cc1-c1ccc(-n2ccnc2)cc1`, for which the HR change from control stood at 22%.

With `Cc1c(-c2ccc(-n3ccnc3)cc2)cnc(O)c1C#N`, the HR change from control worked out at 19.5%.

In the case of `Cc1c(-c2ccc(-n3ccnc3)cc2)cc(C#N)c(=O)n1C`, the HR change from control amounted to 3%.

Consider `Cc1nc(O)ccc1-c1ccc(-n2ccnc2)cc1`, for which the HR change from control amounted to 29%.

The next test concerns Canis familiaris. Description: Myocardial contractility in an acutely instrumented anesthetized dog model at 0.001 mg/kg intravenous dose. Type of test: functional, Canis lupus familiaris, Myocardium. Conditions: dose 0.01 mg/kg, in the assay text read “0.01 mg/kg” for “0.001 mg/kg”. A digest of the protocol:
as §1
With `Cc1nc(O)c(N)cc1-c1ccc(-n2ccnc2)cc1`, the “Change from Control (LV dp/dt)” value was 24.5%.

Turning to `Cc1c(-c2ccc(-n3ccnc3)cc2)cnc(O)c1C#N`, the “Change from Control (LV dp/dt)” value was 2.5%.

Consider `Cc1c(-c2ccc(-n3ccnc3)cc2)cc(C#N)c(=O)n1C`, for which the “Change from Control (LV dp/dt)” value was 8%.

In the case of `Cc1nc(O)ccc1-c1ccc(-n2ccnc2)cc1`, the “Change from Control (LV dp/dt)” value was found to be 36%.
